SMILES strings stand for the structures.

By inhibition in vivo is commonly meant the change of the read-out against control, counted positive when it falls. In general, inhibition refers to how much of the control response was suppressed. As usually defined, the IC50 is the concentration that gives 50% inhibition. Higher therefore signals weaker potency in that assay.

One experiment has as its system Cavia porcellus. In words: Ability to inhibit the Ovalbumin induced bronchospasm in guinea pig was determined in vivo at a dose of 50 mg/kg id. The format is functional. The following applies: route intraduodenal. The essentials: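 Guinea pigs were challenged with LTD4 or ovalbumin to induce bronchospasm, and test agent was given intraduodenally. Read-out is percent inhibition of bronchospasm. Significance uses a two-tailed Student's t test (p < 0.05). N is the number of treated animals.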

The species named for experiment [1] is Rattus norvegicus. Put plainly: Tested for metabolic activation counted as mean number of revertants in strains TA98, TA100, TA1535, and TA1538, three plates per treatment at 0.05 mg per plate, without activation in the absence of S-9 rat liver homogenates in Ames test. The experiment is classed as functional, organism-based. Background: The Ames test detects mutagens through reverse mutation in bacteria.

The species entered for experiment [2] is Rattus norvegicus. Put plainly: Tested for metabolic activation counted as mean number of revertants in strains TA98, TA100, TA1535, and TA1538, three plates per treatment at 0.15 mg per plate, with activation provided by S-9 rat liver homogenates in Ames test. The experiment is classed as functional, organism-based.
The species named for experiment [3] is Rattus norvegicus. In words: Tested for metabolic activation counted as mean number of revertants in strains TA98, TA100, TA1535, and TA1538, three plates per treatment at 0.015 mg per plate, without activation in the absence of S-9 rat liver homogenates in Ames test. The format is functional, organism-based.
The test system of experiment [4] is Cysteinyl leukotriene receptor (Cavia porcellus). In words: Inhibition of LTD4 induced bronchospasm in guinea pig was determined in at 50 mg/kg i.d.
The species named for experiment [5] is Rattus norvegicus. Put plainly: Tested for metabolic activation counted as mean number of revertants in strains TA98, TA100, TA1535, and TA1538, three plates per treatment at 0.05 mg per plate, with activation provided by S-9 rat liver homogenates in Ames test. The format is functional, organism-based.
The species entered for experiment [6] is Rattus norvegicus. In words: Tested for metabolic activation counted as mean number of revertants in strains TA98, TA100, TA1535, and TA1538, three plates per treatment at 0.005 mg per plate, with activation provided by S-9 rat liver homogenates in Ames test. The experiment is classed as functional, organism-based.
The species entered for experiment [7] is Rattus norvegicus. In words: Tested for metabolic activation counted as mean number of revertants in strains TA98, TA100, TA1535, and TA1538, three plates per treatment at 0.015 mg per plate, with activation provided by S-9 rat liver homogenates in Ames test. The experiment is classed as functional, organism-based.
Experiment [8] is filed under the species Rattus norvegicus. Put plainly: Tested for metabolic activation counted as mean number of revertants in strains TA98, TA100, TA1535, and TA1538, three plates per treatment at 0.5 mg per plate, with activation provided by S-9 rat liver homogenates in Ames test. The experiment is classed as functional, organism-based.
Experiment [9] is filed under the species Rattus norvegicus. In words: Tested for metabolic activation counted as mean number of revertants in strains TA98, TA100, TA1535, and TA1538, three plates per treatment at 0.15 mg per plate, without activation in the absence of S-9 rat liver homogenates in Ames test. The experiment is classed as functional, organism-based.
For experiment [10], the species on record is Rattus norvegicus. In words: Tested for metabolic activation counted as mean number of revertants in strains TA98, TA100, TA1535, and TA1538, three plates per treatment at 0.005 mg per plate, without activation in the absence of S-9 rat liver homogenates in Ames test. The format is functional, organism-based.
The target of experiment [11] is T1, Polyunsaturated fatty acid 5-lipoxygenase (Rattus norvegicus, UniProt P12527).
T1 sequence (P12527 whole entry): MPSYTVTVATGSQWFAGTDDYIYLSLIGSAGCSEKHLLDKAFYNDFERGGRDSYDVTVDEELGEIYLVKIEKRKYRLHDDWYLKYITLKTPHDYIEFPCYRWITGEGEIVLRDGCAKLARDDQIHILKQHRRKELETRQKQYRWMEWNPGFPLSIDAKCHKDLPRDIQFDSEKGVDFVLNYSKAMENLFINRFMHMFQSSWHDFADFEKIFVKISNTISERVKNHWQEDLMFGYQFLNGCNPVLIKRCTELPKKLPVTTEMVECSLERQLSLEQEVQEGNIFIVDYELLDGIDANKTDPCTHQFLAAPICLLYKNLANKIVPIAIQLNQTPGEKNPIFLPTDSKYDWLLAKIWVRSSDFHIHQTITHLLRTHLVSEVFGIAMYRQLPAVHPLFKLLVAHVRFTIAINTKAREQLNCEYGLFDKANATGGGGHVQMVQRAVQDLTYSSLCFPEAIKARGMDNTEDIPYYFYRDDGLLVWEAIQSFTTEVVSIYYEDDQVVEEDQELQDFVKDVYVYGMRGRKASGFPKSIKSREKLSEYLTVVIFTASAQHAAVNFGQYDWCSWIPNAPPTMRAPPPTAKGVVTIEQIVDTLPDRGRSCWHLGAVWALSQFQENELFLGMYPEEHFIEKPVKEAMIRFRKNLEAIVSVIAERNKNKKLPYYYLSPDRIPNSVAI
In words: (§1) Ability to inhibit Lipoxygenase in vitro was determined. In outline: (§2)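 Source is rat polymorphonuclear leukocyte (PMN) 5-lipoxygenase. IC50 values come from nonlinear regression analysis, significant at p < 0.05.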

The species entered for experiment [12] is Rattus norvegicus. Put plainly: Tested for metabolic activation counted as mean number of revertants in strains TA98, TA100, TA1535, and TA1538, three plates per treatment at 1.5 mg per plate, with activation provided by S-9 rat liver homogenates in Ames test. The experiment is classed as functional, organism-based.
For experiment [13], the species on record is Rattus norvegicus. Put plainly: Tested for metabolic activation counted as mean number of revertants in strains TA98, TA100, TA1535, and TA1538, three plates per treatment at 1.5 mg per plate, without activation in the absence of S-9 rat liver homogenates in Ames test. The experiment is classed as functional, organism-based.
The species named for experiment [14] is Rattus norvegicus. Put plainly: Tested for metabolic activation counted as mean number of revertants in strains TA98, TA100, TA1535, and TA1538, three plates per treatment at 5.0 mg per plate, without activation in the absence of S-9 rat liver homogenates in Ames test. The experiment is classed as functional, organism-based.
The species entered for experiment [15] is Rattus norvegicus. Put plainly: Tested for metabolic activation counted as mean number of revertants in strains TA98, TA100, TA1535, and TA1538, three plates per treatment at 5.0 mg per plate, with activation provided by S-9 rat liver homogenates in Ames test. The experiment is classed as functional, organism-based.
Experiment [16] has as its target T1, Polyunsaturated fatty acid 5-lipoxygenase. The description is as §1. This is another data set of the same source.
The target in experiment [17] is T2, Polyunsaturated fatty acid 5-lipoxygenase (Rattus norvegicus) (UniProt P12527).
T2 sequence (whole entry): T1 sequence (P12527 whole entry)
In words: Ability to inhibit the rat Lipoxygenase in vitro was determined; NA is <50% inhibition at 100 uM. The essentials:
as §2

For experiment [18], the target named is T2, Polyunsaturated fatty acid 5-lipoxygenase (Rattus norvegicus). Put plainly: Ability to inhibit Lipoxygenase in vitro was determined; NA is <50% inhibition at 100 uM. The essentials:
as §2

For `COC(=O)CCC(=O)N(O)c1cccc(OCc2ccc3ccccc3n2)c1`, the inhibition in vivo at 50 mg/kg with Cavia porcellus came out at 76%. Further, the Mean no. of revertants in the experiment listed under Rattus norvegicus [1] stood at 13; in the experiment listed under Rattus norvegicus [2] it was 12; in the experiment listed under Rattus norvegicus [3] it was 9; in the experiment filed under Rattus norvegicus [5], 16; in the experiment filed under Rattus norvegicus [6], 13; in the experiment listed under Rattus norvegicus [7], 10. Also, the results for the Mean no. of revertants in the experiment listed under Rattus norvegicus [8], in the experiment filed under Rattus norvegicus [9] and in the experiment filed under Rattus norvegicus [10] were 716, 31 and 15, respectively. In [4], this compound displayed an inhibition of 97%.
Take `COC(=O)CCC(=O)Nc1cccc(OCc2nc3ccccc3n2C)c1`: the inhibition in vivo at 50 mg/kg with Cavia porcellus was 60%. For the same compound, in experiment [11], 7.2 µM corresponded to half-maximal inhibition (IC50).
Turning to `COC(=O)CCC(=O)Nc1cccc(OCc2ccc3ccccc3n2)c1`, the Mean no. of revertants stood at 2770 in the experiment listed under Rattus norvegicus [12]; 24 in the experiment listed under Rattus norvegicus [1]; 15 in the experiment filed under Rattus norvegicus [2]; 2930 in the experiment filed under Rattus norvegicus [13]; 2260 in the experiment listed under Rattus norvegicus [14]; 15 in the experiment filed under Rattus norvegicus [5]. The Mean no. of revertants in the experiment listed under Rattus norvegicus [8] turned out to be 566; in the experiment listed under Rattus norvegicus [9], 25; in the experiment listed under Rattus norvegicus [15] it was 2880. Besides, the inhibition in vivo at 50 mg/kg in the experiment on Cavia porcellus came out at 43%.
Turning to `CCCc1c(OCCCCc2nnn[nH]2)ccc(C(C)=O)c1O` [TOMELUKAST], in the experiment on Cavia porcellus, the inhibition in vivo at 50 mg/kg was 79.7%. In experiment [16], this compound returned a 50% inhibitory concentration (IC50) of 18.9 µM.
For the compound `COC(=O)CCC(=O)Nc1cccc(OCc2nc3ccccc3o2)c1`, the inhibition in vivo at 50 mg/kg with Cavia porcellus is -65%. In experiment [11], this compound showed an IC50 of 69.7 µM.
The compound `Cn1c(COc2cccc(NC(=O)CCC(=O)O)c2)nc2ccccc21` gave an inhibition in experiment [17] of under 50%.
On to `COC(=O)CCC(=O)Nc1cccc(Oc2nc3ccccc3s2)c1`, for which, in the experiment on Cavia porcellus, the inhibition in vivo at 50 mg/kg amounted to 7%. The same compound came in with an IC50 in experiment [16] of 27.1 µM.
As to `CCCCCC(O)c1cccc(OCc2ccc3ccccc3n2)c1` (stereo not drawn) [REV-5901], the inhibition in vivo at 50 mg/kg in the experiment on Cavia porcellus worked out at 60.2%.
Take `COC(=O)CCC(=O)Nc1cccc(OCC(=O)Nc2ccccc2)c1`: the inhibition in experiment [18] was under 50%. In addition, the inhibition in vivo at 50 mg/kg with Cavia porcellus was 7%.
The like results for `O=C1CCC(=O)N1c1cccc(OCc2nc3ccccc3s2)c1` were, in that order, under 50% and 18%.
As for `COC(=O)CCC(=O)Nc1cccc(OCc2cc3ccccc3o2)c1`, the inhibition in vivo at 50 mg/kg in the experiment with Cavia porcellus worked out at 12%. In experiment [16], this compound returned an IC50 of 17.9 µM.
The compound `COC(=O)CCC(=O)Nc1cccc(OCc2ccccn2)c1` had an inhibition in experiment [18] of under 50%.

Source of the values: ChEMBL document CHEMBL1123920, “Leukotriene D4 antagonists and 5-lipoxygenase inhibitors. Synthesis of benzoheterocyclic [(methoxyphenyl)amino]oxoalkanoic acid esters” (J Med Chem, 1987).
